High-throughput results (PubChem BioAssay)
In the library only some 1.7% were active in any assay of this set; here they are far more common.
Scp-1 inhibitor = Scp-1 phosphatase inhibitors, primary screen, biochemical, colorimetric, uHTS; AID 493091, 2011; 0.88% of 340,000 active; Carboxy-terminal domain RNA polymerase II polypeptide A small phosphatase 1 (Homo …; Recombinant Scp1, phosphopeptide, malachite green phosphate absorbance; inhibition, % at 20 µM;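 active = inhibition above about 50% at 20 µM, limit read from the data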;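 note: plate controls were DMSO wells with enzyme for no effect and wells lacking enzyme for full effect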
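Material – SCP-1 phosphatase catalytic domain, residues 76-261 · Buffer or medium – Acidic Tris acetate buffer with magnesium and detergent · Also added – Phospho 17-mer peptide substrate · Compound – single 20 µM dose, 1% DMSO · Times – 45 min room-temperature reaction, 5 min colour, 30 min stabiliser · Technique – Phosphate-binding colour reagent, absorbance read at 630 nm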
STEP block = STEP phosphatase inhibitors, primary screen, biochemical, fluorescence intensity, uHTS. Tyrosine-protein phosphatase non-receptor type 5 (Homo sapiens), P54829. 0.25% of 360,000 active. recombinant STEP, OMFP fluorogenic substrate. inhibition, % at 20 µM;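 active = inhibition at 20 µM, scaled per plate between control wells, above about 37%, limit read from the data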;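 note: 0% = DMSO with enzyme and substrate and 100% = substrate only without enzyme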
Target sequence (P54829 whole entry, looked up): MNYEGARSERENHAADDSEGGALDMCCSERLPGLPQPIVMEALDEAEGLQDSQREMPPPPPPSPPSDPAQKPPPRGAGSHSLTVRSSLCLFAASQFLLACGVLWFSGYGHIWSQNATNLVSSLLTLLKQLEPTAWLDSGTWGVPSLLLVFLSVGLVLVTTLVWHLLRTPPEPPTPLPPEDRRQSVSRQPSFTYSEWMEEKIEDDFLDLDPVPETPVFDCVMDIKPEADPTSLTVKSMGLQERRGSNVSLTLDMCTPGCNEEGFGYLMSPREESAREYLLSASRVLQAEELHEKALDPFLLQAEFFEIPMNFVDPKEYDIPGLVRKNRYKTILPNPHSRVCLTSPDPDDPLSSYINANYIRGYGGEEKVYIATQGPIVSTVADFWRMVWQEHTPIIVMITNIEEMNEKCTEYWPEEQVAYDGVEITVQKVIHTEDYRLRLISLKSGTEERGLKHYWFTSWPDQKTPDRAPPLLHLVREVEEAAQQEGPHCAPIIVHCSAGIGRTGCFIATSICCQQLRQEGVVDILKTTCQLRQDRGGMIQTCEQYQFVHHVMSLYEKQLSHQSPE
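medium = Bis-Tris buffer pH 6.0, 2.5 mM DTT, 0.005% Tween 20 | test system = STEP (striatal-enriched tyrosine phosphatase) enzyme, cell-free | measure = normalized % inhibition | compound dosing = 20 µM, 1% DMSO | also added = 25 µM OMFP | schedule = reaction 20 min, ambient temperature | measured by = fluorescence read at 480 nm ex / 540 nm em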
LMPTP inh = LMPTP phosphatase inhibitors, primary screen, biochemical, fluorescence intensity, uHTS; Low molecular weight phosphotyrosine protein phosphatase (Homo sapiens), P24666; recombinant LMPTP-A, OMFP fluorogenic substrate; inhibition, % at 20 µM; 0.22% of 360,000 active; AID 651560, 2012;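 active = compounds that cut the enzyme signal by at least half of the control window in the single-dose screen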;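 note: plate controls were DMSO wells with enzyme plus substrate for no effect and substrate without enzyme for full effect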
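Assay system: LMPTP-A enzyme. Input: 0.625 nM LMPTP-A final. Probe or stimulus: 400 µM OMFP. Compound dosing: single 20 µM dose. Schedule: 50 min dark incubation at room temperature. Detection: fluorescence intensity of OMFP turnover product. Read-out: percent inhibition versus substrate-only and uninhibited controls. Benchmarks: no-enzyme low control, uninhibited high control.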
SUMO1 PPI mod = modulators of SUMO1 protein-protein interactions, primary screen, biochemical, uHTS | 0.33% of 360,000 active | SUMO1 binding to a labelled peptide, TR-FRET, 1 h | Small ubiquitin-related modifier 1 (Homo sapiens), P63165 | inhibition, % at 20 µM | AID 602429, 2012; in the data active = inhibition above about 37%
Target sequence (P63165 whole entry, looked up): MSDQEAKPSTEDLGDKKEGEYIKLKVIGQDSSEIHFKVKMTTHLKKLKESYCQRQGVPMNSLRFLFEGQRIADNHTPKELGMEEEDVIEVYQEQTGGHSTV
DNMT1 block = human DNMT1 methyltransferase inhibitors, primary screen, biochemical, molecular beacon, fluorescence, HinP1I cleavage, uHTS | inhibition (reported as % activation of signal), % at 10 µM | DNA (cytosine-5)-methyltransferase 1 (Homo sapiens), P26358 | 0.83% of 360,000 active | AID 588458, 2011; in the data active = inhibition above about 50%
* hit, by the source's call.

Screening Cc1cccc(NC(=O)CCc2nc3sc4c(c3c(=O)[nH]2)CCCC4)c1 returned Scp-1 inhibitor 4, STEP block -2, LMPTP inh 0, SUMO1 PPI mod 0 and DNMT1 block 4.
Screening O=C(CSc1nnnn1-c1ccccc1)Nc1nsc(-c2ccccc2)n1 returned Scp-1 inhibitor 1, STEP block 0, LMPTP inh 0, SUMO1 PPI mod 1 and DNMT1 block -1.
For O=C(Oc1cccc([N+](=O)[O-])c1)C1CCN(C(=O)c2ccc(F)cc2)CC1 the results were Scp-1 inhibitor -5, STEP block -4, LMPTP inh 0, SUMO1 PPI mod -25 and DNMT1 block 2.
For CCN1/C(=C/c2ccc3ccccc3[n+]2CC)C=Cc2ccccc21 the results were Scp-1 inhibitor 104*, STEP block 24, LMPTP inh 46, SUMO1 PPI mod 19 and DNMT1 block 40.
Screening Cc1cccc(N2CCN(C(=O)c3cc4c(=O)n(C)c5ccccc5c4n3C)CC2)c1C returned Scp-1 inhibitor -12, STEP block 2, LMPTP inh 5, SUMO1 PPI mod 10 and DNMT1 block -6.
O=C1OC(CN(Cc2ccccc2)Cc2ccccc2)CN1N=Cc1ccc([N+](=O)[O-])o1 (stereo not drawn) was read as Scp-1 inhibitor 3, STEP block 5, LMPTP inh 2, SUMO1 PPI mod -7 and DNMT1 block 14.
Screening O=c1c2cc(F)ccc2sn1-c1ccc(F)cc1 returned Scp-1 inhibitor 81*, STEP block 2, LMPTP inh -2, SUMO1 PPI mod 2 and DNMT1 block -8.
Screening COCCNC(=O)CCN1N=C(c2ccccc2)CCC1=O returned Scp-1 inhibitor -6, STEP block -1, LMPTP inh -1, SUMO1 PPI mod -2 and DNMT1 block 0.
Screening O=c1[nH]c(=S)[nH]c2c1C(c1ccc(F)cc1)OC(CCc1ccccc1)C2 (stereo not drawn) returned LMPTP inh -1 and SUMO1 PPI mod 6.
Screening Cc1cc(C)c(S(=O)(=O)c2ccccc2)c(OC(=O)c2c(Cl)cc(Cl)cc2Cl)n1 returned Scp-1 inhibitor -12, STEP block 2, LMPTP inh 3, SUMO1 PPI mod 42* and DNMT1 block -7.
For CC1(C)N=C(N)NC(=NCCCOc2ccc([N+](=O)[O-])cc2)N1 the results were STEP block -1, LMPTP inh 0, SUMO1 PPI mod -19 and DNMT1 block -3.
Cc1c2cc[n+](CCN3CCCCC3)cc2c(C)c2c1[nH]c1ccc(O)cc12 was read as Scp-1 inhibitor -10, STEP block 5, LMPTP inh 48, SUMO1 PPI mod 92* and DNMT1 block 1.
For O=C1CC(=O)N(Cc2ccco2)C(=S)N1 the results were Scp-1 inhibitor 93*, STEP block 83*, LMPTP inh 51*, SUMO1 PPI mod 69* and DNMT1 block 111*.
For O=C(CNC(=O)c1ccc(Br)cc1)N=Nc1c(O)[nH]c2ccc([N+](=O)[O-])cc12 the results were Scp-1 inhibitor 1, STEP block 3, LMPTP inh -1, SUMO1 PPI mod -5 and DNMT1 block 12.
CC(OC(=O)/C(C#N)=C/c1ccc(N(C)C)cc1)C(=O)NCc1ccco1 (stereo not drawn) was read as STEP block -2, LMPTP inh 2, SUMO1 PPI mod -6 and DNMT1 block 61*.
For Cc1cccc(-n2ncc3c(=O)[nH]c(SCC(=O)N4CC(=O)Nc5ccccc54)nc32)c1 the results were Scp-1 inhibitor -6, STEP block 1, LMPTP inh 1, SUMO1 PPI mod 8 and DNMT1 block -2.
CCOc1ccc(S(=O)(=O)N2CCC(C(=O)NCc3ccccn3)CC2)cc1C was read as Scp-1 inhibitor 2, STEP block 3, LMPTP inh 2, SUMO1 PPI mod 2 and DNMT1 block 3.
Cc1ccc(CSc2nnc(-c3ccco3)o2)cc1 was read as Scp-1 inhibitor -6, STEP block 2, LMPTP inh 1, SUMO1 PPI mod 2 and DNMT1 block -4.
Cc1ccsc1/C=N/NC(=O)CO was read as Scp-1 inhibitor 1, STEP block 2, LMPTP inh -1, SUMO1 PPI mod -6 and DNMT1 block 0.
Screening C/C(N)=C(/C#N)C(=O)CSc1nnc(Nc2c(C)cccc2C)s1 returned Scp-1 inhibitor 70*, STEP block 1, LMPTP inh 10, SUMO1 PPI mod 11 and DNMT1 block 26.
Screening Clc1ccc(N=c2ssnc2Cl)nc1 returned Scp-1 inhibitor -11, STEP block 31, LMPTP inh 79*, SUMO1 PPI mod 21 and DNMT1 block -6.
CCCCCCNC(=O)N[C@@H](C(=O)NCCC[C@H]1CN2C(=NC[C@@H]2Cc2ccccc2)N1CCc1cccc(OC)c1)C(C)C was read as Scp-1 inhibitor 92*.
For CN(c1ccc(Cl)cc1)c1cc(=O)n(C)c2ccccc12 the results were Scp-1 inhibitor 3, STEP block 2, LMPTP inh 3, SUMO1 PPI mod -5 and DNMT1 block -1.
For Cc1noc(C)c1NC(=O)N(C)C[C@H]1Oc2ccc(NC(=O)Cc3ccccc3)cc2C(=O)N([C@H](C)CO)C[C@@H]1C the results were Scp-1 inhibitor 0, STEP block -2, LMPTP inh -2, SUMO1 PPI mod -3 and DNMT1 block 1.
For COc1cc(/C=N/NC(=O)c2ccc(O)cc2)ccc1OCC(=O)Nc1cccc([N+](=O)[O-])c1 the results were Scp-1 inhibitor 4, STEP block 8, LMPTP inh -1, SUMO1 PPI mod 93* and DNMT1 block 4.
Screening O=C1/C(=C/C=C/c2ccco2)SC(=S)N1c1ccc(O)cc1 returned Scp-1 inhibitor 59*, STEP block 16, LMPTP inh 58*, SUMO1 PPI mod 60* and DNMT1 block 93*.
For CCC(C)[C@H]1CNC(=O)C(=O)N1CC1CCCCC1 (stereo partly drawn) the results were LMPTP inh 6 and SUMO1 PPI mod 47*.
For COCCn1c(C)cc(C(=O)COC(=O)c2cccc(O)c2)c1C the results were Scp-1 inhibitor -9, STEP block 1, LMPTP inh -1, SUMO1 PPI mod 4 and DNMT1 block -4.
`O=C(Nc1ccc(C2=NCCN2)cc1)c1ccc(C(=O)Nc2ccc(C3=NCCN3)cc2)c(Cl)c1` gave Scp-1 inhibitor -17, STEP block 3, LMPTP inh 59*, SUMO1 PPI mod 87* and DNMT1 block -29.
